Results as given in ChEMBL document CHEMBL1136933 (J Med Chem, 2009).
Activity calls are given as the source filed them. No cut-off for these calls is given here.

Assays:
[1] = target: Muscarinic acetylcholine receptor M3 (Homo sapiens, UniProt P20309); assay: Activation of human muscarinic M3 receptor expressed in CHO cells coexpressing Gq protein assessed as potentiation of acetylcholine-induced intracellular Ca2+ mobilization; assay type: functional, cell-based
Summary of the method: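 Calcium flux assay. Stable CHO lines were seeded at 5 × 10^4 cells/well (M1, M3, M5) or 6 × 10^4 cells/well (Gqi5 M2, M4) and grown overnight at 37 °C, 5% CO2. Cells were loaded 1 h at 37 °C with 2 µM Fluo-4 AM. […] At least three independent determinations, each in duplicate or more.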

[2] = Selectivity ratio of EC50 for rat muscarinic M2 receptor to EC50 for human muscarinic M5 receptor
[3] = Cmax in Sprague-Dawley rat plasma at 10 mg/kg, ip within 1 hr; assay type: ADME, organism-based; parameters: dose 10 mg/kg, route intraperitoneal
Summary of the method: (§1)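 Male Sprague-Dawley rats (225-250 g) dosed ip at 10 mg/kg as a 5 mg/ml micro-suspension in 10% Tween 80 in sterile water. Plasma and brain sampled at 0.5, 1, 3 and 6 h, three animals per time point. Quantified by protein precipitation and LC-MS/MS against an internal standard. Brain values corrected for residual blood. PK parameters derived by noncompartmental analysis.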

[4] = target: T1, Muscarinic acetylcholine receptor M1 (Rattus norvegicus, UniProt P08482); assay: Activation of rat muscarinic M1 receptor expressed in CHO cells co-expressing Gq protein assessed as potentiation of acetylcholine-induced intracellular Ca2+ mobilization; assay type: functional, cell-based
T1 sequence (P08482 whole entry): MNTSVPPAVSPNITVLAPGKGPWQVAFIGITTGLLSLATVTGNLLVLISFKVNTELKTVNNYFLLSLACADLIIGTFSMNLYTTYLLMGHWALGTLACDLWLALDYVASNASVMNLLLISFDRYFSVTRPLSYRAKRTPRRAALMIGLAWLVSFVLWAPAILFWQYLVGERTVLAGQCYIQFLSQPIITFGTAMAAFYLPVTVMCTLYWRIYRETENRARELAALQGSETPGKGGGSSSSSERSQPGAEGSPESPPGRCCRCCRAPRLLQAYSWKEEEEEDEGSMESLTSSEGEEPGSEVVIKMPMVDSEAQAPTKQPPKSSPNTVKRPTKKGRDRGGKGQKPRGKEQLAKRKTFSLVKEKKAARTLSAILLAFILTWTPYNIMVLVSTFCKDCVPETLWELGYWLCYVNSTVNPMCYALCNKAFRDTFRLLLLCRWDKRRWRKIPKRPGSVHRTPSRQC

Plasma = assay: Elimination half life in Sprague-Dawley rat plasma at 10 mg/kg, ip; assay type: ADME, organism-based; parameters: dose 10 mg/kg, route intraperitoneal; settings: in vivo; summary of the method: as §1
[5] = Selectivity ratio of EC50 for rat muscarinic M1 receptor to EC50 for human muscarinic M5 receptor
[6] = target: T2, Muscarinic acetylcholine receptor M5 (Homo sapiens) (UniProt P08912); assay: Activation of human muscarinic M5 receptor expressed in CHO cells coexpressing Gq protein assessed as potentiation of acetylcholine-induced intracellular Ca2+ mobilization at 30 uM relative to acetylcholine; assay type: functional, cell-based
T2 sequence (whole entry): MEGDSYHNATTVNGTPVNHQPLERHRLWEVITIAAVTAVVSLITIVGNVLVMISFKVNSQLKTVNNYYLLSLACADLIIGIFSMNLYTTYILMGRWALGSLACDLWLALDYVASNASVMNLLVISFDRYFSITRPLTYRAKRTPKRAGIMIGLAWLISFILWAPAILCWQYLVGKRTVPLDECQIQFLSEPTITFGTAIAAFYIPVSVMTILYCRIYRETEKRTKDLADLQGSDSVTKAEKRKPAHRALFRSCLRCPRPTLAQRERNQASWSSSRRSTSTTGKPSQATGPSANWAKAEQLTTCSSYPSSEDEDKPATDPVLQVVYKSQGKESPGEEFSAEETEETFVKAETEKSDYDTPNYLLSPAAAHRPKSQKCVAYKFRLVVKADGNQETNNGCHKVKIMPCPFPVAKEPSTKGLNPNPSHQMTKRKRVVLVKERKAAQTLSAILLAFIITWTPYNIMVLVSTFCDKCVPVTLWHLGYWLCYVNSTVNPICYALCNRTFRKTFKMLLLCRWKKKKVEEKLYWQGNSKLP

[7] = target: T3, Muscarinic acetylcholine receptor M4 (Rattus norvegicus) (UniProt P08485); assay: Activation of rat muscarinic M4 receptor expressed in CHO cells coexpressing chimeric Gqi5 protein assessed as potentiation of acetylcholine-induced intracellular Ca2+ mobilization up to 30 uM; assay type: functional, cell-based
T3 sequence (whole entry): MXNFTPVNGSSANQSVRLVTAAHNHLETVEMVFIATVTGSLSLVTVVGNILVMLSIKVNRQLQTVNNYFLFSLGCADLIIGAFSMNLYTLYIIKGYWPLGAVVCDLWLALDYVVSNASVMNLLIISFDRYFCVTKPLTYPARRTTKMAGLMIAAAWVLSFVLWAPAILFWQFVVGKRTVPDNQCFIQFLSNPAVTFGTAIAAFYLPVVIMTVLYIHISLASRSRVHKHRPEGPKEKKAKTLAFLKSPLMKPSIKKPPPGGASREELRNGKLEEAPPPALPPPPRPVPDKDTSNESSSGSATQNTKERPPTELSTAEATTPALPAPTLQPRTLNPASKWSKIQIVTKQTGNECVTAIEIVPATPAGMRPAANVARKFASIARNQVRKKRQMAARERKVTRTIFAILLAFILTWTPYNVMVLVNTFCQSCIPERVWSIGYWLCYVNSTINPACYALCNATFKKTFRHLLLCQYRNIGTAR

[8] = target: T2, Muscarinic acetylcholine receptor M5 (Homo sapiens); assay: Displacement of [3H]NMS from human muscarinic M5 receptor expressed in CHO cells coexpressing Gq protein up to 30 uM by scintillation counting; assay type: cell-based
[9] = target: T2, Muscarinic acetylcholine receptor M5 (Homo sapiens); assay: Activation of human muscarinic M5 receptor expressed in CHO cells coexpressing Gq protein assessed as increase in acetylcholine affinity at 30 uM by [3H]NMS competition binding assay relative to control; assay type: cell-based
[10] = Cmax in Sprague-Dawley rat brain at 10 mg/kg, ip within 1 hr; assay type: ADME, organism-based; parameters: dose 10 mg/kg, route intraperitoneal; summary of the method: as §1
[11] = Elimination half life in Sprague-Dawley rat brain at 10 mg/kg, ip; assay type: ADME, organism-based; parameters: dose 10 mg/kg, route intraperitoneal; settings: read-out: beta t1/2 (converted); summary of the method: as §1
[12] = target: T2, Muscarinic acetylcholine receptor M5 (Homo sapiens); assay: Intrinsic activity at human muscarinic M5 receptor expressed in CHO cells coexpressing Gq protein up to 30 uM by calcium mobilization assay in absence of acetylcholine; assay type: functional, cell-based
[13] = Tmax in Sprague-Dawley rat plasma at 10 mg/kg, ip; assay type: ADME, organism-based; parameters: dose 10 mg/kg, route intraperitoneal; summary of the method: as §1
[14] = target: T4, Muscarinic acetylcholine receptor M5 (Homo sapiens, UniProt P08912); assay: Activation of human muscarinic M5 receptor expressed in CHO cells coexpressing Gq protein assessed as potentiation of acetylcholine-induced intracellular Ca2+ mobilization; assay type: functional, cell-based
T4 sequence (P08912 whole entry): T2 sequence (whole entry)

[15] = Apparent oral clearance in Sprague-Dawley rat plasma at 10 mg/kg, ip; assay type: ADME, organism-based; parameters: dose 10 mg/kg; summary of the method: as §1
Homo sapiens = organism: Homo sapiens; assay: Selectivity ratio of EC50 for human muscarinic M3 receptor to EC50 for human muscarinic M5 receptor
[16] = target: T5, Muscarinic acetylcholine receptor M1 (Rattus norvegicus) (UniProt P08482); assay: Activation of rat muscarinic M1 receptor expressed in CHO cells co-expressing Gq protein assessed as potentiation of acetylcholine-induced intracellular Ca2+ mobilization at 30 uM relative to acetylcholine; assay type: functional, cell-based
T5 sequence (whole entry): T1 sequence (P08482 whole entry)

[17] = AUC (0 to 6 hrs) in Sprague-Dawley rat brain at 10 mg/kg, ip; assay type: ADME, organism-based; parameters: time < 6 hr, dose 10 mg/kg, route intraperitoneal; summary of the method: as §1

Chain of Muscarinic acetylcholine receptor M3 (P20309 whole entry): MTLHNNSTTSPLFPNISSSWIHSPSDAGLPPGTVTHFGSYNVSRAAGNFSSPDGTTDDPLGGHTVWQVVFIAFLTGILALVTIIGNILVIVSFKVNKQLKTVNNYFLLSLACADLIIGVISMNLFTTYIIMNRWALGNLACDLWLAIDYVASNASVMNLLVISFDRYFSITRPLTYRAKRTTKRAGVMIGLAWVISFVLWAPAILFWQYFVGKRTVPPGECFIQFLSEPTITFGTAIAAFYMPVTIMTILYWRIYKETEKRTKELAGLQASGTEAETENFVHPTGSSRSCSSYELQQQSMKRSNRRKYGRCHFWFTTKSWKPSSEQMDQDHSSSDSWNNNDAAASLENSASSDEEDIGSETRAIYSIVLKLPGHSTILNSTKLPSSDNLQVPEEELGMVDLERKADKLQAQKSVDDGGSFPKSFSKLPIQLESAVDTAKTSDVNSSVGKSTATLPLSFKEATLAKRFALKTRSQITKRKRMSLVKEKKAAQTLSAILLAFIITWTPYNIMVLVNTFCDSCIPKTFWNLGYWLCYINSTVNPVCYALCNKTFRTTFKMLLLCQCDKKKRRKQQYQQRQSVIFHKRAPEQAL

Q: Which EC50 [1] does the source give for `COc1ccc(CN2C(=O)C(=O)c3cc(OC(F)(F)F)ccc32)cc1` here?
A: > 30 µM

Q: And the Ratio EC50 [2]?
A: > 30

Q: And the Cmax [3]?
A: 162 ng/mL

Q: What about the EC50 [4] of the same molecule?
A: > 30 µM

Q: And the “beta t1/2” value (Plasma)?
A: 4.7 h

Q: And the Ratio EC50 [5]?
A: > 30

Q: What about the %max [6] of the same molecule?
A: 60.7%

Q: And the Activity [7]?
A: inactive

Q: What about the Activity [8] of the same molecule?
A: inactive

Q: What about the fold change (FC) [9] of the same molecule?
A: 10

Q: And the Cmax [10]?
A: 43.1 ng/mL

Q: And the half-life [11]?
A: 3.69 h

Q: What about the Activity [12] of the same molecule?
A: inactive

Q: And the Tmax [13]?
A: 1 h

Q: And the EC50 [14]?
A: 1.16 µM

Q: And the CL/F [15]?
A: 145 mL/min

Q: What about the Ratio EC50 (Homo sapiens) of the same molecule?
A: > 30

Q: What about the %max [16] of the same molecule?
A: 12.7%

Q: And the AUC(0-t) at 6 h [17]?
A: 159 ng·h/mL
